As usually defined, the pIC50 is −log10 of the IC50, conventionally taken in molar units. For orientation: inhibition means how much of the control response was suppressed. A higher inhibition goes with a strong effect.

Data on 2 compounds can be found in ChEMBL document CHEMBL1149629 (Bioorg Med Chem, 2007).

The species entered for assay [1] is Homo sapiens. As to the kind of experiment: Inhibition of CK1 at 1 uM. In outline: (§1)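 Single-concentration (1 µM) inhibition profiling carried out through a commercial kinase profiler screening service.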
For assay [2], the species on record is Homo sapiens. As to the kind of experiment: Inhibition of CAMK2 at 1 uM. In outline: as §1
In assay [3] the target is T1, Serine/threonine-protein kinase Chk1 (Homo sapiens) (UniProt O14757).
T1 sequence (whole entry): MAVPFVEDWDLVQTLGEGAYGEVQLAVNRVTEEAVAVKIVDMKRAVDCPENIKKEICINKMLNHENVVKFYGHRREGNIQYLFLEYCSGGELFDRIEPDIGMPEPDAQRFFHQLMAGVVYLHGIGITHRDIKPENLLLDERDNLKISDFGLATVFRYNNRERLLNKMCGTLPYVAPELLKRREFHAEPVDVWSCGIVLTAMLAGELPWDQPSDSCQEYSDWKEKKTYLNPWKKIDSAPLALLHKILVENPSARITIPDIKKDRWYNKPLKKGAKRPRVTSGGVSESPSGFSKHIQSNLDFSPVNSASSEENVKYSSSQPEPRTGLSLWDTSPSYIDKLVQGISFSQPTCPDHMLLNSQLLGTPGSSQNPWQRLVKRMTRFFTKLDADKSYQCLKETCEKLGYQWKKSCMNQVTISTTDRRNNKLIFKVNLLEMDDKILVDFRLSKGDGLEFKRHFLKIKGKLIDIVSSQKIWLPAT
The experiment in a line: Inhibition of Chk1 at 1 uM.

Assay [4] is filed under the species Homo sapiens. As to the kind of experiment: Inhibition of PKA at 1 uM. In outline:
as §1

Assay [5] has as its target T2, Serine/threonine-protein kinase Chk1 (Homo sapiens, UniProt O14757).
T2 sequence (O14757 whole entry): T1 sequence (whole entry)
As to the kind of experiment: Inhibition of human Chk1. In outline: (§2)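 Chk1 from a commercial source or purified as GST–Chk1 from baculovirus-infected Sf9 cells. Assay based on a published method. Percent inhibition determined at 10 µM; IC50 determined for selected compounds.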

The target in assay [6] is T1, Serine/threonine-protein kinase Chk1 (Homo sapiens). As to the kind of experiment: Inhibition of human Chk1 at 10 uM. In a few lines: as §2
The target of assay [7] is MAP kinase-activated protein kinase 2 (Homo sapiens) (UniProt P49137). The experiment in a line: Inhibition of MAPKAPK2 at 1 uM. In outline:
as §1

The subject of assay [8] is DU-145. As to the kind of experiment: Antiproliferative activity against human DU145 cells […] by microculture tetrazolium assay. It counts as functional, cell-based. In outline: (§3)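 Tumor cells (ATCC) grown in RPMI 1640 with 10% fetal calf serum, 2 mM L-glutamine, penicillin/streptomycin, 10 mM HEPES pH 7.4. Continuous exposure to graded concentrations for four doubling times, then MTT added and incubated 4 h at 37 °C. Formazan dissolved in DMSO, optical density read. IC50 = concentration reducing OD by 50% versus untreated controls.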

The target of assay [9] is AMP-activated protein kinase, AMPK (Homo sapiens) (UniProt P54646+O43741+P54619+Q9UGJ0+Q9Y478+Q13131+Q9UGI9). The experiment in a line: Inhibition of AMPK at 1 uM. It counts as protein-complex assay. In a few lines:
as §1

Assay [10] concerns the target Protein kinase C alpha type (Homo sapiens) (UniProt P17252). As to the kind of experiment: Inhibition of PKCalpha at 1 uM. In a few lines: as §1
The subject of assay [11] is L1210. As to the kind of experiment: Antiproliferative activity against mouse L1210 cells […] by microculture tetrazolium assay. It counts as functional, cell-based. In outline: as §3
In assay [12] the target is T3, Protein kinase C epsilon type (Homo sapiens) (UniProt Q02156).
T3 sequence (whole entry): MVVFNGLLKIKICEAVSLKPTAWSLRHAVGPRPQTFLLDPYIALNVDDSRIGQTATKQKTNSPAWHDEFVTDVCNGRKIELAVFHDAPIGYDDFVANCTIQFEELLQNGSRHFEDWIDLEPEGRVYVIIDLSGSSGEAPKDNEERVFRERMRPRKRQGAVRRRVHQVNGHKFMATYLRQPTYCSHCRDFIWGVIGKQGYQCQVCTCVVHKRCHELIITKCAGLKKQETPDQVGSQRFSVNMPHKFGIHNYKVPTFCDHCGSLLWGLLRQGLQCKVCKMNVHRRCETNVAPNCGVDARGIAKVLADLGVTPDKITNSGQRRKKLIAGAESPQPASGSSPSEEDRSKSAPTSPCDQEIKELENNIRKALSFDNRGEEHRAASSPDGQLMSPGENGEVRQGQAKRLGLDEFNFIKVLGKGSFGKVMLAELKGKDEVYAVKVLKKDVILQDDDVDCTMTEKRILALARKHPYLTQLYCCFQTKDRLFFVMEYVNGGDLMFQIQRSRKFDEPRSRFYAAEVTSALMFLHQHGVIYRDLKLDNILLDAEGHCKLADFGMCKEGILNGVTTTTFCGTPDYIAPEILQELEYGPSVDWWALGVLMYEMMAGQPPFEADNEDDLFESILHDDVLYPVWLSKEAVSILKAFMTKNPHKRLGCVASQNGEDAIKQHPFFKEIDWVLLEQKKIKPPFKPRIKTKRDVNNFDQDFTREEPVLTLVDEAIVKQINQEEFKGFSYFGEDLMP
The experiment in a line: Inhibition of PKCepsilon at 1 uM. In a few lines: as §1

Assay [13] has as its target Proto-oncogene tyrosine-protein kinase Src (Homo sapiens) (UniProt P12931). As to the kind of experiment: Inhibition of Src tyrosine kinase at 1 uM after 20 mins.
The species entered for assay [14] is Homo sapiens. As to the kind of experiment: Inhibition of FGFR3 at 1 uM. In a few lines:
as §1

For assay [15], the target named is Tyrosine-protein kinase Lck (Homo sapiens) (UniProt P06239). As to the kind of experiment: Inhibition of LCK at 1 uM. In a few lines:
as §1

In assay [16] the target is Mitogen-activated protein kinase 1 (Homo sapiens) (UniProt P28482). As to the kind of experiment: Inhibition of MAPK1 at 1 uM. In outline: as §1
Sequence of Mitogen-activated protein kinase 1 (Homo sapiens) (P28482 whole entry): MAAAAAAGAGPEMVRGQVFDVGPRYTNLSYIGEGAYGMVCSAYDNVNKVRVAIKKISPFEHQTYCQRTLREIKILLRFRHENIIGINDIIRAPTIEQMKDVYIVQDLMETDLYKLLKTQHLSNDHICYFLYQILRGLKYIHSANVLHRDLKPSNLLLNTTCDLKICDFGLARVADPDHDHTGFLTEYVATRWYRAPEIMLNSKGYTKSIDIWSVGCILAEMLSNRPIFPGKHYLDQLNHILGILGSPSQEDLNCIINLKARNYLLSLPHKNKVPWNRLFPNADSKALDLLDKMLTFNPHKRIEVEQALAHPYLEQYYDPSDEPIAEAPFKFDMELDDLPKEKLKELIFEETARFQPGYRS
For assay [17], the system named is HT-29. The experiment in a line: Antiproliferative activity against human HT29 cells […] by microculture tetrazolium assay. It counts as functional, cell-based. In outline:
as §3

Assay [18] deals with Protein kinase C beta type (Homo sapiens) (UniProt P05771). The experiment in a line: Inhibition of PKCbeta at 1 uM. In a few lines: as §1
Sequence of Protein kinase C beta type (Homo sapiens) (P05771 2-671 limits assumed): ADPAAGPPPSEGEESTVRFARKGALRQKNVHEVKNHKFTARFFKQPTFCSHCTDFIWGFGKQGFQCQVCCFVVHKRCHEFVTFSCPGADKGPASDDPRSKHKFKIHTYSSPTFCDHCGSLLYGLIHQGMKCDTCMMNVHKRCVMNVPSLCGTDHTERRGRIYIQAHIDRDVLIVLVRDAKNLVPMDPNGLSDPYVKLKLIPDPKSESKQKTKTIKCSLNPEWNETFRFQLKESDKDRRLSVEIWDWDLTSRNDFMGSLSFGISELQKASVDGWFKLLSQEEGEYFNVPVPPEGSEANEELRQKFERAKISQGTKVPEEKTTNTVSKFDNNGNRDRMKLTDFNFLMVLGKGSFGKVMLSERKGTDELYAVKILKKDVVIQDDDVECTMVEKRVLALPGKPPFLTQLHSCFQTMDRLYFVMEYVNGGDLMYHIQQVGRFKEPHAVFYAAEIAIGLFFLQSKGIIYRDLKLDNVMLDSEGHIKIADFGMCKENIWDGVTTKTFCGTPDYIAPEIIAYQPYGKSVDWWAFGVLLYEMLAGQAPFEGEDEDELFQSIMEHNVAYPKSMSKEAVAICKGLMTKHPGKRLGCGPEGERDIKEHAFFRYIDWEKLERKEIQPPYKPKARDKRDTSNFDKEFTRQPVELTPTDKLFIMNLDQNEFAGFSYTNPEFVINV
Assay [19] deals with A549. As to the kind of experiment: Antiproliferative activity against human A549 cells […] by microculture tetrazolium assay. It counts as functional, cell-based. In outline:
as §3

In assay [20] the target is Cyclin-dependent kinase 2 (Homo sapiens) (UniProt P24941). As to the kind of experiment: Inhibition of CDK2/cyclin A at 1 uM. In outline:
as §1

Assay [21] addresses Ribosomal protein S6 kinase beta-1 (Homo sapiens) (UniProt P23443). The experiment in a line: Inhibition of P70S6K at 1 uM. In a few lines:
as §1

The species named for assay [22] is Homo sapiens. As to the kind of experiment: Inhibition of GSK3 at 1 uM. In a few lines: as §1
Assay [23] is filed under the species Homo sapiens. As to the kind of experiment: Binding affinity to DNA assessed as melting temperature.
Assay [24] deals with T4, DNA topoisomerase 1 (Homo sapiens) (UniProt P11387).
T4 sequence (whole entry): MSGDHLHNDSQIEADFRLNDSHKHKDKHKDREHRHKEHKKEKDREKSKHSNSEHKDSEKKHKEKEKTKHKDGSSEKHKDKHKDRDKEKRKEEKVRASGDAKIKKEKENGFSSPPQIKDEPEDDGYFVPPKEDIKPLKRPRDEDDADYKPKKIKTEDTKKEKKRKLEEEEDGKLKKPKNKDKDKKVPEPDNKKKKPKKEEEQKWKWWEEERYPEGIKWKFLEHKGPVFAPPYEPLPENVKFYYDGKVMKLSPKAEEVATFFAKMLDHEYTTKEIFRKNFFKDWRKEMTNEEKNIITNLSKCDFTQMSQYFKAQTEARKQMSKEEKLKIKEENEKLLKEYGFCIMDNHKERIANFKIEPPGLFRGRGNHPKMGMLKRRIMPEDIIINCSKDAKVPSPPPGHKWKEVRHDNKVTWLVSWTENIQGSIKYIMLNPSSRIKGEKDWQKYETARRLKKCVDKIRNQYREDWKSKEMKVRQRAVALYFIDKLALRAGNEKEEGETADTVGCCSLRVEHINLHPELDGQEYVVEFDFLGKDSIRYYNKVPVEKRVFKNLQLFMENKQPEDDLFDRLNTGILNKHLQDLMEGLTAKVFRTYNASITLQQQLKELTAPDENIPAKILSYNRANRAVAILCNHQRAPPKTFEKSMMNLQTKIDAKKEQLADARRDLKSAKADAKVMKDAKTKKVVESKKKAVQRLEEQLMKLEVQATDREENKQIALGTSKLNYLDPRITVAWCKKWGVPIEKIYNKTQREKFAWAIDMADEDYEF
The experiment in a line: Inhibition of topoisomerase 1 upto 50 uM. In a few lines: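 DNA relaxation and DNA cleavage assays with topoisomerase I, run following published procedures, with compounds up to 50 µM.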

The target in assay [25] is T4, DNA topoisomerase 1 (Homo sapiens). The experiment in a line: Inhibition of topoisomerase 1.

pIC50: −log10 of the molar value. The source made the active and inactive calls. No cut-off for these calls is given here.

Sequence of Proto-oncogene tyrosine-protein kinase Src (Homo sapiens) (P12931 2-536 limits assumed): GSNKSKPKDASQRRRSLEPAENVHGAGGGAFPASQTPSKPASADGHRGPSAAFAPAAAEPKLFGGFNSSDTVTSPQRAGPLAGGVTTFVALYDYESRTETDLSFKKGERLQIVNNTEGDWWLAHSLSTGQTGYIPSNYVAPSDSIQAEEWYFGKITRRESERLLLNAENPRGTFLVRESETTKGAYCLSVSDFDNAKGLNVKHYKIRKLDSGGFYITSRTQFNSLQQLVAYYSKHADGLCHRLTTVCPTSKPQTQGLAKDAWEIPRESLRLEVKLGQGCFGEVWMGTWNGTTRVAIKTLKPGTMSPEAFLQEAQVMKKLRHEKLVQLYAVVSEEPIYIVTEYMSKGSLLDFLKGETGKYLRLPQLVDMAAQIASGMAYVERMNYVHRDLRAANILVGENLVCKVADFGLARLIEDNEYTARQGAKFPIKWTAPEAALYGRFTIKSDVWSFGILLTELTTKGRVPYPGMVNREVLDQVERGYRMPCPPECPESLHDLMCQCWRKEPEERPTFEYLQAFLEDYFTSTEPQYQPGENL
Sequence of Tyrosine-protein kinase Lck (Homo sapiens) (P06239 2-509 limits assumed): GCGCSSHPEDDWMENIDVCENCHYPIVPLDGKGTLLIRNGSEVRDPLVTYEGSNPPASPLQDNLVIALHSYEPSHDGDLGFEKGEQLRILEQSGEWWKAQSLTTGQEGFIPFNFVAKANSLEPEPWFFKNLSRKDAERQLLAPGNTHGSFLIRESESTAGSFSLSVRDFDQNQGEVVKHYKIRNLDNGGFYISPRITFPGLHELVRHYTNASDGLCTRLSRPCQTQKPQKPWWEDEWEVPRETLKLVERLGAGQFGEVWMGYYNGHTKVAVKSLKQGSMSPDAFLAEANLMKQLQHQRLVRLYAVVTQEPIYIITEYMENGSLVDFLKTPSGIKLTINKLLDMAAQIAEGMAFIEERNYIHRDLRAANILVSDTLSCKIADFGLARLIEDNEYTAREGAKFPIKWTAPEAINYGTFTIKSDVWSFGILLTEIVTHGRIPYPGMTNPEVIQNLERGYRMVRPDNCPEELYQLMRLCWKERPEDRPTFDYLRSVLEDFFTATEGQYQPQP
Sequence of Ribosomal protein S6 kinase beta-1 (Homo sapiens) (P23443 whole entry, looked up): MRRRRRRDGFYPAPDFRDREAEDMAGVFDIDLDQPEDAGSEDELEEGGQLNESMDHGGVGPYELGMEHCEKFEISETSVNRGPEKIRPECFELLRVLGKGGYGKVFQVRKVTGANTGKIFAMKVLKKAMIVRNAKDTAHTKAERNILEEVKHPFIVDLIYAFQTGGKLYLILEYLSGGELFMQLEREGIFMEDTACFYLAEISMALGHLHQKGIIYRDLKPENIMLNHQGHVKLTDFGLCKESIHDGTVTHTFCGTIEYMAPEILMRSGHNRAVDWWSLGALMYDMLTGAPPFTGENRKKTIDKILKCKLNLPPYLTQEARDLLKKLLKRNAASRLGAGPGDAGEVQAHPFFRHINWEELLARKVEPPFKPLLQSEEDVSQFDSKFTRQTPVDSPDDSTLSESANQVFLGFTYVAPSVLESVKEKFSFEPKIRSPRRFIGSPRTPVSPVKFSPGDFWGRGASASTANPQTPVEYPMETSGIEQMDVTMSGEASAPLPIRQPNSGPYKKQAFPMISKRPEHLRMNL
Sequence of MAP kinase-activated protein kinase 2 (Homo sapiens) (P49137 whole entry, looked up): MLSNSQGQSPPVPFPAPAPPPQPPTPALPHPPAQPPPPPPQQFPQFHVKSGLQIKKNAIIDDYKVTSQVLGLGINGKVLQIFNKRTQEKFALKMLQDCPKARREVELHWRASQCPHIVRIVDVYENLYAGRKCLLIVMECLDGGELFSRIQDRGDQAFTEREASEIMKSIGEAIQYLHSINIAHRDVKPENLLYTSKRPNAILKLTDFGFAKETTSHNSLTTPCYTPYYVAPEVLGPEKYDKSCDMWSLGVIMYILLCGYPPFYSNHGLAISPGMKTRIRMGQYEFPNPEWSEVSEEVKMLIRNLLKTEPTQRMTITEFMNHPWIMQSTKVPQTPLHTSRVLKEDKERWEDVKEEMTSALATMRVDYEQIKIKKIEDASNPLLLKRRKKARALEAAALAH

For the compound `O=C1NC(=O)c2c1c1c3cc(Br)ccc3[nH]c1c1cccn21`, the % activity turned out to be 104% in assay [1]; 55% in assay [2]; 14% in [3]; 103% in [4]; 99% in assay [7]; 46% in assay [9]. The % activity in assay [10] came out at 85%; in assay [12], 90%; in [14], 50%; in assay [15], 91%; in assay [16], 88%; in assay [18], 98%. The % activity is 88% in [20], 26% in [21] and 44% in assay [22]. Besides, the pIC50 in assay [5] is 7.18; in assay [8] it was 4.66; in [11], 4.90; in assay [17] it was 4.54; in assay [19] it was 4.68. Also, the results for the inhibition in assay [6] and in assay [13] were 87.9% and 22.3%, respectively.

In the case of `O=C1NC(=O)c2c1c1c3cc(Cl)ccc3[nH]c1c1cccn21`, the % activity in assay [1] was 94%; in assay [2], 40%; in assay [3] it was 6%; in [4] it was 98%; in assay [7] it was 75%; in [9], 29%. For the same compound, the % activity was determined as 75% in assay [10]; 86% in assay [12]; 32% in assay [14]; 92% in [15]; 98% in assay [16]; 79% in assay [18]. Besides, the figures for the % activity in [20], in assay [21] and in assay [22] were 69%, 51% and 39%, respectively. Besides, the outcome in assay [23], in [24] and in [25] was inactive. Moreover, the pIC50 in assay [5] was 7.05; in assay [8], 4.56; in [11], 4.83; in [17], 4.52; in assay [19] it was 4.54. Moreover, the inhibition came out at 95.4% in assay [6] and 22.1% in [13].
